Source: PubChem BioAssay (NMMLSC)
MEKK3 PB1 HTS: modulators of MEKK3-MEK5 PB1 binding, primary screen, biochemical, wildtype MEKK3, multiplex bead flow cytometry, Alexa488-MEK5; bead-based flow cytometry, Alexa488-MEK5 binding to MEKK3; actives lie on both sides; 0 = blocked by unlabeled MEK5, 100 = vehicle; binding response (% of control), % at 10 µM; actives 1.4% (n = 290,000); AID 1529, 2009;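 active = binding response more than 3 SD above or below the average of its plate-row segment, actives on both sides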;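 note: Alexa488 bead fluorescence after subtracting the streptavidin-only scavenger bead signal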
Target sequence (Q99759 whole entry, looked up): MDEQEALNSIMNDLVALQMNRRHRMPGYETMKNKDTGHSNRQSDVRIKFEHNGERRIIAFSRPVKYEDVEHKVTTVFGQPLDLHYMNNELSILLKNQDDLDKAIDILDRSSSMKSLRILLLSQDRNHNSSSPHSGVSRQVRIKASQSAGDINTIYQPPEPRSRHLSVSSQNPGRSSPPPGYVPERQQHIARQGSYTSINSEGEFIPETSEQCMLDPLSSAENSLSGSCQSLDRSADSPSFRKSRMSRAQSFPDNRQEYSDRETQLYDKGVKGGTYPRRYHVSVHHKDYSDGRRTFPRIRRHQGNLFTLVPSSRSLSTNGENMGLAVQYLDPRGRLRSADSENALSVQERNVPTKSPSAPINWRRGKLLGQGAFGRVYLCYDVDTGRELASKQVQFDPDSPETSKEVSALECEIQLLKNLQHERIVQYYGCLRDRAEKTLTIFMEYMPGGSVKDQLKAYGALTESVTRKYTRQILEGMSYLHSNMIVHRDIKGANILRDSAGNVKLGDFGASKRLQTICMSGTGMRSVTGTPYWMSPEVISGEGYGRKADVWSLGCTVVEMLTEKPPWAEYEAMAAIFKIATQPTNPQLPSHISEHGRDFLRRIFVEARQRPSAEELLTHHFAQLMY
MEKK2mut PB1 HTS: MEK5 binding signal on mutant MEKK2 PB1, primary screen, biochemical, multiplex bead flow cytometry, Alexa488-MEK5 | actives 0.35% (n = 290,000) | Alexa488-MEK5 binding to MEKK2 mutant | AID 1530, 2009 | percent response, % at 10 µM; in the data active = percent response above about 24%, passing the limit was not always enough
MEKK2 WT-MEK5: modulators of MEK5 binding to wildtype MEKK2, primary screen, biochemical, multiplex bead flow cytometry, Alexa488-MEK5; binding response (% of control), % at 10 µM; Mitogen-activated protein kinase kinase kinase 2 (Homo sapiens), Q9Y2U5; actives 1.1% (n = 290,000); Alexa488-MEK5 binding to MEKK2 WT; actives lie on both sides; in the data active = binding response below about 67% or above about 130%
Arrestin-AP2 inh: inhibitors of beta-arrestin/AP2 binding, primary screen, biochemical, GPCR trafficking, flow cytometry | beta-arrestin 1 C-terminal peptide binding to AP2 beta2-adaptin appendage (human) | FITC-arrestin peptide / GST-AP2 beads; AP2 beta2 appendage carries R879A mutation | inhibition, % at 10 µM | actives 0.31% (n = 340,000) | AID 504490, 2011;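 active = inhibition above a set limit, near 3 SD of compounds lacking own fluorescence, cut at about 54% in these data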;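 note: plate controls were DMSO wells for no effect and 5 µM unlabelled arrestin peptide for full effect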
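Assay system: GST-AP2 R879A bound to glutathione beads, E. coli-expressed; Medium: PBS with 0.05% Tween 20 and 0.1% BSA; Also added: fluorescein-tagged arrestin peptide at 50 nM final; Timing: 12 min plus 1 h, RT; Measured by: flow cytometry, FL1 (488/535 nm); Evaluation: percent drop in bead-associated FITC signal.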
MEKK2wt confirm: modulators of MEK5 binding to wildtype MEKK2, confirmation, biochemical, single concentration, multiplex bead flow cytometry; Alexa488-MEK5 binding to MEKK2 WT; actives lie on both sides; binding response (% of control), % at 10 µM; actives 2.4% (n = 5,900); AID 1892, 2009; shares compounds with MEKK3 PB1 HTS; in the data active = binding response below about 16% or above about 210%; inactive = in between
MEKK2mut confirm: mutant MEKK2 PB1-MEK5 binding signal retest – biochemical, single concentration, multiplex bead flow cytometry, confirmation | shares compounds with MEKK3 PB1 HTS | Alexa488-MEK5 binding to MEKK2 mutant | percent response, % at 10 µM | actives 2% (n = 5,900) | AID 1893, 2009; in the data active = percent response mostly above about 71%, no sharp cut-off; inactive = mostly below about 38%;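 note: higher means compound restores mutant binding toward wildtype level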
MEKK3-MEK5 inh: MEKK3 wild-type PB1 binding to MEK5, inhibitors, confirmation, biochemical, bead multiplex flow cytometry, single concentration, wildtype | AID 1894, 2009 | Alexa488-MEK5 binding to MEKK3; active compounds read low | binding response (% of control), % at 10 µM | shares compounds with MEKK3 PB1 HTS | actives 1.8% (n = 5,900);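 active = binding response below 72% of control, or above a set upper limit, though filed actives all read lower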;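 note: 100% = DMSO only wells and 0% = binding blocked by excess unlabeled MEK5; lower values mean stronger disruption of MEK5 binding to MEKK3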
* = called active by the depositor; / = no result shown; [ ] = another dose, or the depositor's remark. Most compounds without a hit are left out; they make up all but 2.3% or so of the library.

SMILES	MEKK3 PB1 HTS	MEKK2mut PB1 HTS	MEKK2 WT-MEK5	Arrestin-AP2 inh	MEKK2wt confirm	MEKK2mut confirm	MEKK3-MEK5 inh
COc1ccc(C)cc1Nc1n[n+](-c2ccccc2)c(-c2ccc(OC)c(OC)c2OC)s1	94	12	149*	-1	144	26	106
O=C(NC1CCCC1)c1cc2c(=O)n3ccccc3nc2s1	/	/	/	0	/	/	/
COc1ccc(C2=NN(C(=O)CSc3nc4ccccc4s3)C(c3ccc(OC)cc3)C2)cc1 (configuration not stated)	148*	0	99	-7	87	-6	92
C[C@@H]1C(=O)O[C@H](C)[C@H]1C[C@@H](O)[C@](C)(O)C1CC[C@@]2(O)C3=CC(=O)[C@@H]4C[C@@H](O)[C@@H](O)C[C@]4(C)C3CC[C@]12C (some centres not stated)	/	/	/	23	/	/	/
CCN(CC)c1ccc(CN(C(=O)c2ccco2)C2CCS(=O)(=O)C2)cc1 (configuration not stated)	/	/	/	0	/	/	/
COc1cccc(NCc2cc(=O)oc3cc(C)c(C(C)C)cc23)c1	100	3	100	-3	/	/	/
CCCCn1c(-c2ccco2)nc2oc3ccccc3c(=O)c2c1=O	96	-3	91	30	/	/	/
Cc1ccc(S(=O)(=O)N2CCN(C(=O)CN3CCCSc4ccccc43)CC2)cc1	/	/	/	1	/	/	/
CC(C)CN1CCC(CNC(=O)CCc2nnc(Cc3c[nH]c4ccccc34)o2)CC1	110	-13	99	3	/	/	/
CCOC(=O)CSc1ncnc2c1sc1nc(N3CCOCC3)c3c(c12)CCCC3	82*[inhibitor]	-12	93	2	98	-1	104
Cc1nn2cnnc2c(C)c1Cc1ccc(Cl)cc1	104	4	103	7	/	/	/
CC1CN(C(=O)CCNC(=O)c2ccccc2Cl)CC(C)O1 (configuration not stated)	95	-1	100	-1	/	/	/
OCC1(Cc2ccc(Cl)cc2)CCN(Cc2ccccc2F)CC1	105	7	111	-2	/	/	/
CCn1cc(C(=O)N[C@@H](C)C(=O)NCCCn2ccnc2)c(=O)c2cc3c(cc21)OCO3	98	0	97	4	/	/	/
O=C(CSc1nc(C2CCCCC2)nc2ccccc12)NCc1ccco1	2.0*[inhibitor]	-28	-1.0*[inhibitor]	4	109	7	110
O=c1cc(-c2ccc3c(c2)OCCO3)oc2ccc(Cl)cc12	137*	0	104	-3	96	1	100
CCn1cc(CNCc2cn(C)nc2-c2ccc(C3CCCCC3)cc2)cn1	106	24	134	7	/	/	/
CC(C)(C)C(=O)OCc1nc(-c2ccc(F)cc2)cs1	54	-24	44*[inhibitor]	-6	94	-11	95
O=C(NC(N1CCOCC1)C(Cl)(Cl)Cl)c1ccccc1Cl (configuration not stated)	84	-6	55*[inhibitor]	7	106	8	107
CC(=O)Nc1nc(C)c(C(C)=O)s1	2.0*[inhibitor]	-16	3.0*[inhibitor]	-7	106	8	105
O=C(Nc1cc(-c2nc3ccccc3s2)ccc1Cl)c1ccc2c(c1)OCO2	100	-2	95	6	/	/	/
Cc1ccc2sc(N(CCCN(C)C)C(=O)c3ccc(Br)s3)nc2c1C	140*	218*	479*	41	180	60	110
O=C(N/N=C1\CCc2ccccc21)c1ccccc1Cl	112	-1	110	13	/	/	/
Cc1ccc(CNC(=O)CN2C(=O)CSc3ccc(S(=O)(=O)N4CCC(C)CC4)cc32)cc1	102	4	102	2	/	/	/
Cn1ccnc1SCC(=O)Nc1nc2c(F)c(F)c(F)cc2s1	79	-7	82	1	/	/	/
SMILES	MEKK3 PB1 HTS	MEKK2mut PB1 HTS	MEKK2 WT-MEK5	Arrestin-AP2 inh	MEKK2wt confirm	MEKK2mut confirm	MEKK3-MEK5 inh
COc1ccccc1N1CCN(CCCOc2ccc(F)cc2)CC1	89	-4	91	1	/	/	/
COc1ccc(-c2noc(CCC(=O)NCC3CCN(Cc4cccc(C)c4)CC3)n2)cc1	116	39*	143*	2	118	17	101
CCOC(=O)C(NC(=O)c1ccccc1)(OCc1ccc(F)cc1)C(F)(F)F (configuration not stated)	128*	1	106	-1	102	0	103
Cc1cc(N/N=C/c2ccccc2O)c2ccccc2n1	108	14	186*	4	135	14	102
CCN1/C(=C/c2ccc3cc(C)ccc3[n+]2CC)Sc2cc(C)c(C)cc21	44*[inhibitor]	13	37*	-23	33	-23	58*
O=C(CCSCc1cccc(Cl)c1)NCCc1ccccc1	134*	0	106	3	105	7	105
COCc1cc(C)n(CC(=O)Nc2ccccc2C(=O)OC)c(=O)c1C#N	2.0*[inhibitor]	-17	2.0*[inhibitor]	7	99	1	103
OC1(c2ccc(Br)cc2)CCN(Cc2cccc(Br)c2)CC1	109	15	134*	-18	130	17	107
N/C(=N\OS(=O)(=O)c1ccc2ccccc2c1)c1cccnc1	83	1	104	-6	/	/	/
COc1cccc(NS(=O)(=O)c2ccc(S(=O)(=O)N3CCCC3)cc2)c1	/	/	/	-15	/	/	/
Cc1[nH]c2ccccc2c1C(Nc1nccs1)c1ccncc1 (configuration not stated)	138*	0	105	-10	103	0	102
CCc1nc(C)ccc1OC(=O)C12CC3CC(CC(C3)C1)C2	106	3	138*	-16	92	-10	94
